Experimental data published in ChEMBL document CHEMBL1126681, “Novel acyclonucleotides: synthesis and antiviral activity of alkenylphosphonic acid derivatives of purines and a pyrimidine” (J Med Chem, 1993).
≈ marks a conversion by molar mass, not a printed value.

System: Cytomegalovirus
Assay: Compound was evaluated for anti-herpes virus activity against Cytomegalovirus (AD169) strain plaques in infected human fibroblast (MRC-5) cells; Not active
Format: functional, organism-based
Conditions: not given; call rule not given here
In short: (§1)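 Plaque-reduction assay in human fibroblast (MRC-5) cells infected with virus. IC50 is the compound concentration that halves the plaque count.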

Row | Structure (SMILES) | IC50
1 | Nc1nc(N)c2ncn(CC/C=C/P(=O)(O)O)c2n1 | Not Active

System: Cytomegalovirus
Assay: Compound was evaluated for anti-herpesvirus activity against Cytomegalovirus (AD169) strain plaques in infected human fibroblast (MRC-5) cells
Format: functional, organism-based
Conditions: Human betaherpesvirus 5, MRC5
In short: as §1

Row | Structure (SMILES) | IC50
2 | Nc1nc(O)c2ncn(CC/C=C/P(=O)(O)O)c2n1 | 52 µM
3 | Nc1nc(O)c2ncn(OCC/C=C/P(=O)(O)O)c2n1 | 0.53 µM
4 | Nc1nc(O)c2ncn(OCC(/C=C/P(=O)(O)O)CO)c2n1 (stereo not given) | 44 µM
5 | Nc1ncnc2c1ncn2CC(/C=C/P(=O)(O)O)CO (stereo not given) | 35 µM
6 | Nc1nc(O)c2ncn(CC(/C=C/P(=O)(O)O)CO)c2n1 (stereo not given) | < 9 µM

System: not listed separately
Assay: Compound was evaluated for the inhibition of cell replication human peripheral blood lymphocytes (PBL's)
Format: functional
Conditions: read-out: CD50 (the source's name)
In short: (§2)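 Cytotoxicity in uninfected cells, measured as inhibition of DNA synthesis by [3H]thymidine incorporation. CD50 is the concentration giving 50% inhibition of cell replication.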

Row | Structure (SMILES) | CC50
7 | Nc1ncnc2c1ncn2OCC/C=C/P(=O)(O)O | 130 µM
8 | Nc1nc(O)c2ncn(OCC/C=C/P(=O)(O)O)c2n1 | 0.23 µM

System: Visna-maedi virus
Assay: Compound was evaluated for anti-retrovirus activity against Visna virus (K184) strain in infected sheep choroid plexus cells.
Format: functional
Conditions: not given
In short: (§3)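 Infected sheep choroid plexus (SCP) cells. MIC is the lowest concentration that completely prevents virus cytopathic effect.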

Row | Structure (SMILES) | MIC
9 | Cc1cn([C@H]2C[C@H](N=[N+]=[N-])[C@@H](CO)O2)c(=O)[nH]c1=O [ZIDOVUDINE] | 5.6 µM (≈ 1.5 µg/mL)

System: not listed separately
Assay: Compound was evaluated for the inhibition of cell replication sheep choroid plexus (SCP) cells.
Format: functional
Conditions: Ovis aries; read-out: CD50 (the source's name)
In short: as §2

Row | Structure (SMILES) | CC50
10 | Cc1cn([C@H]2C[C@H](N=[N+]=[N-])[C@@H](CO)O2)c(=O)[nH]c1=O [ZIDOVUDINE] | > 370 µM

System: Human alphaherpesvirus 1
Assay: Compound was evaluated for anti-herpesvirus activity against Herpes simplex virus-1 (SC16) strain.
Format: functional, organism-based
Conditions: not given

Row | Structure (SMILES) | IC50
11 | Nc1nc2c(ncn2COCCO)c(=O)[nH]1 [ACYCLOVIR] | 3.9 µM

System: Human alphaherpesvirus 3
Assay: Compound was evaluated for anti-herpesvirus activity against Varicella Zoster virus (Ellen) strain.
Format: functional, organism-based
Conditions: not given
In short: as §1

Row | Structure (SMILES) | IC50
12 | Nc1nc2c(ncn2COCCO)c(=O)[nH]1 [ACYCLOVIR] | 21 µM

System: not listed separately
Assay: Compound was evaluated for the inhibition of cell replication sheep choroid plexus (SCP) cells
Format: functional
Conditions: Ovis aries; read-out: CD50 (the source's name)
In short: as §2

Row | Structure (SMILES) | CC50
13 | Nc1nc(O)c2ncn(CC/C=C/P(=O)(O)O)c2n1 | 1.3 µM
14 | Nc1nc(N)c2ncn(CC/C=C/P(=O)(O)O)c2n1 | 95 µM
15 | Nc1nc(O)c2ncn(OCC/C=C/P(=O)(O)O)c2n1 | 0.13 µM

System: MRC5
Assay: Compound was evaluated for the inhibition of cell replication of human fibroblast (MRC-5) cells
Format: functional
Conditions: read-out: CD50 (the source's name)
In short: as §2

Row | Structure (SMILES) | CC50
16 | Nc1nc(O)c2ncn(CC/C=C/P(=O)(O)O)c2n1 | 4.5 µM
17 | Nc1ncnc2c1ncn2OCC/C=C/P(=O)(O)O | 330 µM
18 | Nc1nc(N)c2ncn(CC/C=C/P(=O)(O)O)c2n1 | 222 µM
19 | Nc1nc(O)c2ncn(OCC/C=C/P(=O)(O)O)c2n1 | 0.1 µM
20 | Nc1nc(O)c2ncn(OCC(/C=C/P(=O)(O)O)CO)c2n1 (stereo not given) | 19 µM
21 | Nc1ncnc2c1ncn2CC(/C=C/P(=O)(O)O)CO (stereo not given) | 189 µM
22 | Nc1nc(O)c2ncn(CC(/C=C/P(=O)(O)O)CO)c2n1 (stereo not given) | 20 µM

System: PBL
Assay: Compound was evaluated for the inhibition of cell replication human peripheral blood lymphocytes (PBL's).
Format: functional
Conditions: read-out: CD50 (the source's name)
In short: as §2

Row | Structure (SMILES) | CC50
23 | Cc1cn([C@H]2C[C@H](N=[N+]=[N-])[C@@H](CO)O2)c(=O)[nH]c1=O [ZIDOVUDINE] | 13 µM

System: Human alphaherpesvirus 1
Assay: Compound was evaluated for anti-herpesvirus activity against Herpes simplex virus-1 (SC16) strain
Format: functional, organism-based
Conditions: not given

Row | Structure (SMILES) | IC50
24 | Nc1nc(O)c2ncn(OCC/C=C/P(=O)(O)O)c2n1 | < 10 µM
25 | Nc1nc(O)c2ncn(OCC(/C=C/P(=O)(O)O)CO)c2n1 (stereo not given) | 295 µM
26 | Nc1ncnc2c1ncn2CC(/C=C/P(=O)(O)O)CO (stereo not given) | 137 µM
27 | Nc1nc(O)c2ncn(CC(/C=C/P(=O)(O)O)CO)c2n1 (stereo not given) | 60 µM

System: Human alphaherpesvirus 2
Assay: Compound was evaluated for anti-herpesvirus activity against Herpes simplex virus-2 (MS) strain; Not active
Format: functional, organism-based
Conditions: not given
In short: as §1

Row | Structure (SMILES) | IC50
28 | Nc1ncnc2c1ncn2OCC/C=C/P(=O)(O)O | Not Active
29 | Nc1nc(N)c2ncn(CC/C=C/P(=O)(O)O)c2n1 | Not Active

System: Human immunodeficiency virus 1
Assay: Compound was evaluated for anti-retrovirus activity against HIV-1 (D34) Diagen strain; Not active
Format: functional, organism-based
Conditions: not given

Row | Structure (SMILES) | IC50
30 | Nc1nc(O)c2ncn(CC/C=C/P(=O)(O)O)c2n1 | Not Active
31 | Nc1ncnc2c1ncn2CC(/C=C/P(=O)(O)O)CO (stereo not given) | Not Active
32 | Nc1nc(O)c2ncn(CC(/C=C/P(=O)(O)O)CO)c2n1 (stereo not given) | Not Active

System: Human alphaherpesvirus 1
Assay: Compound was evaluated for anti-herpesvirus activity against Herpes simplex virus-1 (SC16) strain; Not active
Format: functional, organism-based
Conditions: not given

Row | Structure (SMILES) | IC50
33 | Nc1nc(O)c2ncn(CC/C=C/P(=O)(O)O)c2n1 | Not Active
34 | Nc1ncnc2c1ncn2OCC/C=C/P(=O)(O)O | Not Active
35 | Nc1nc(N)c2ncn(CC/C=C/P(=O)(O)O)c2n1 | Not Active

System: Human alphaherpesvirus 3
Assay: Compound was evaluated for anti-herpesvirus activity against Varicella Zoster virus (Ellen) strain
Format: functional, organism-based
Conditions: not given
In short: as §1

Row | Structure (SMILES) | IC50
36 | Nc1nc(O)c2ncn(CC/C=C/P(=O)(O)O)c2n1 | 190 µM
37 | Nc1nc(O)c2ncn(OCC/C=C/P(=O)(O)O)c2n1 | < 10 µM
38 | Nc1nc(O)c2ncn(OCC(/C=C/P(=O)(O)O)CO)c2n1 (stereo not given) | 15 µM
39 | Nc1ncnc2c1ncn2CC(/C=C/P(=O)(O)O)CO (stereo not given) | 16 µM
40 | Nc1nc(O)c2ncn(CC(/C=C/P(=O)(O)O)CO)c2n1 (stereo not given) | 17 µM

System: MRC5
Assay: Compound was evaluated for the inhibition of cell replication of human fibroblast (MRC-5) cells.
Format: functional
Conditions: read-out: CD50 (the source's name)
In short: as §2

Row | Structure (SMILES) | CC50
41 | Nc1nc2c(ncn2COCCO)c(=O)[nH]1 [ACYCLOVIR] | 355 µM
42 | Cc1cn([C@H]2C[C@H](N=[N+]=[N-])[C@@H](CO)O2)c(=O)[nH]c1=O [ZIDOVUDINE] | 72 µM

System: Cytomegalovirus
Assay: Compound was evaluated for anti-herpesvirus activity against Cytomegalovirus (AD169) strain plaques in infected human fibroblast (MRC-5) cells; Not active
Format: functional, organism-based
Conditions: not given
In short: as §1

Row | Structure (SMILES) | IC50
43 | Nc1ncnc2c1ncn2OCC/C=C/P(=O)(O)O | Not Active

System: Human alphaherpesvirus 2
Assay: Compound was evaluated for anti-herpesvirus activity against Herpes simplex virus-2 (MS) strain.
Format: functional, organism-based
Conditions: not given
In short: as §1

Row | Structure (SMILES) | IC50
44 | Nc1nc2c(ncn2COCCO)c(=O)[nH]1 [ACYCLOVIR] | 4.3 µM

System: Cytomegalovirus
Assay: Compound was evaluated for anti-herpesvirus activity against Cytomegalovirus (AD169) strain plaques in infected human fibroblast (MRC-5) cells.
Format: functional, organism-based
Conditions: Human betaherpesvirus 5, MRC5
In short: as §1

Row | Structure (SMILES) | IC50
45 | Nc1nc2c(ncn2COCCO)c(=O)[nH]1 [ACYCLOVIR] | 93 µM

System: Visna-maedi virus
Assay: Compound was evaluated for anti-retrovirus activity against Visna virus (K184) strain in infected sheep choroid plexus cells
Format: functional
Conditions: not given
In short: as §3

Row | Structure (SMILES) | MIC
46 | Nc1nc(O)c2ncn(CC/C=C/P(=O)(O)O)c2n1 | 0.35 µM (≈ 0.0998 µg/mL)
47 | Nc1ncnc2c1ncn2OCC/C=C/P(=O)(O)O | 82 µM (≈ 23.4 µg/mL)
48 | Nc1nc(N)c2ncn(CC/C=C/P(=O)(O)O)c2n1 | 2.1 µM (≈ 0.597 µg/mL)
49 | Nc1nc(O)c2ncn(OCC/C=C/P(=O)(O)O)c2n1 | < 0.01 µM

System: Human immunodeficiency virus 1
Assay: Compound was evaluated for anti-retrovirus activity against HIV-1 (D34) Diagen strain
Format: functional, organism-based
Conditions: not given

Row | Structure (SMILES) | IC50
50 | Nc1ncnc2c1ncn2OCC/C=C/P(=O)(O)O | 10.2 µM
51 | Nc1nc(N)c2ncn(CC/C=C/P(=O)(O)O)c2n1 | 9.8 µM
52 | Nc1nc(O)c2ncn(OCC/C=C/P(=O)(O)O)c2n1 | 0.1 µM
53 | Nc1nc(O)c2ncn(OCC(/C=C/P(=O)(O)O)CO)c2n1 (stereo not given) | 8.9 µM

System: Human alphaherpesvirus 2
Assay: Compound was evaluated for anti-herpesvirus activity against Herpes simplex virus-2 (MS) strain
Format: functional, organism-based
Conditions: not given
In short: as §1

Row | Structure (SMILES) | IC50
54 | Nc1nc(O)c2ncn(CC/C=C/P(=O)(O)O)c2n1 | 90 µM
55 | Nc1nc(O)c2ncn(OCC/C=C/P(=O)(O)O)c2n1 | < 10 µM
56 | Nc1nc(O)c2ncn(OCC(/C=C/P(=O)(O)O)CO)c2n1 (stereo not given) | 177 µM
57 | Nc1ncnc2c1ncn2CC(/C=C/P(=O)(O)O)CO (stereo not given) | 91 µM
58 | Nc1nc(O)c2ncn(CC(/C=C/P(=O)(O)O)CO)c2n1 (stereo not given) | 66 µM

System: Human alphaherpesvirus 3
Assay: Compound was evaluated for anti-herpesvirus activity against Varicella Zoster virus (Ellen) strain; Not active
Format: functional, organism-based
Conditions: not given
In short: as §1

Row | Structure (SMILES) | IC50
59 | Nc1ncnc2c1ncn2OCC/C=C/P(=O)(O)O | Not Active
60 | Nc1nc(N)c2ncn(CC/C=C/P(=O)(O)O)c2n1 | Not Active
